Assay results taken from publication PMC9868102 (Cell chemical biology, 2023).
“Also recorded” adds a separate entry of the source.

What was measured:
wild-type MEFs [1] = assay: Labeling of wild-type MEFs by TG2 activity probes; assay type: cell-based, mouse; details: 1 μM HB230 (3 h) with 10 μM TRX, 5BP at 100 μM
Summary of the method: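 MEFs were grown in DMEM and seeded on glass-bottom plates for 3 days. TG2-knockout controls were E14.5 MEFs immortalised with SV40 large T. Media were replaced, then probe was added with recombinant human TRX for the whole 3 h treatment. Cells were washed in HBSS, fixed in 2% PFA for 10 min at RT, and stained with DAPI. Imaging was confocal with a 63x oil objective; probe was read on the 647 nm channel.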

human TG2 [2] = molecular target: T1, human TG2 (Homo sapiens, UniProt P21980); details: nucleophilic substrate; cited from earlier work
T1 sequence (P21980 1-687): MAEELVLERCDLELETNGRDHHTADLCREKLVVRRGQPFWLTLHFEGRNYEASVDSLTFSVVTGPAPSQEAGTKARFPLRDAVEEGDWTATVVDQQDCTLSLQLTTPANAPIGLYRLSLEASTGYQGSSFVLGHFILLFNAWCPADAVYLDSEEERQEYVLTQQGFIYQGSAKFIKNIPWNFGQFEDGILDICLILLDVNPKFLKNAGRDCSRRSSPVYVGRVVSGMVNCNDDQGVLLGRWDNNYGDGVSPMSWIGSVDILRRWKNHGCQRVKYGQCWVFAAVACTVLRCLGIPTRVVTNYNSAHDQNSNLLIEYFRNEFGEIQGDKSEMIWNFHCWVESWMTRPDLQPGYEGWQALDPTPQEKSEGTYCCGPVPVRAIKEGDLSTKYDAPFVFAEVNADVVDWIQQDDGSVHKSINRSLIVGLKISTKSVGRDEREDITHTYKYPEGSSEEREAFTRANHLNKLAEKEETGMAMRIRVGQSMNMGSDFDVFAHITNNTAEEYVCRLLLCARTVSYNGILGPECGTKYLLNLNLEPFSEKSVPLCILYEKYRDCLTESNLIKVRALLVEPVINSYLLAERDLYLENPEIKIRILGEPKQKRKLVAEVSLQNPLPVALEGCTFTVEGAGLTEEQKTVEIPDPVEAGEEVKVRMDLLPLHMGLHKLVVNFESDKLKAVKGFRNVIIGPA

[3] = system: clathrin mediated endocytosis / LRP-1 in NRK cells; assay: Inhibition of clathrin/LRP-1 mediated endocytosis of 33mer and α2M in NRK cells; assay type: cell-based, rat; details: 12.5 mM MβCD, 20 μM Dyno-4a, 25 μM Pitstop
Summary of the method: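 Clathrin-endocytosis inhibitors used on NRK cells: MβCD 12.5 mM, Dyno-4a 20 μM, Pitstop 25 μM; Pitstop added 30 min before the other treatments. Then labelled α2M and Cy5-33mer for 1.5 h, HBSS washes, 2% PFA fix, DAPI, confocal for large double-labelled puncta.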

[4] = system: 9022 cells (HLA-DQ2 homozygous B-cell line); assay: Cell surface presentation by HLA-DQ2 expressing 9022 B cells; assay type: cell-based, human
Summary of the method: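 EBV-immortalised HLA-DQ2-homozygous B cells in RPMI with 10% FBS and 1% PenStrep, pelleted, resuspended and left 20 min at 37 °C to adhere on poly-L-lysine-coated glass. Cy5-33mer, α2M and 100 nM recombinant human TG2 (E. coli, His6) added for 2.5 h. Anti-HLA-DQ2 (1:50) then Alexa 488 secondary, each 20 min on ice, fixed, DAPI, confocal. Cells with surface HLA-DQ2/Cy5 overlay scored; 2-4 frames of 3-6 replicates.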

NRK cells [5] = assay: Endocytosis of fluorescent α2M in NRK cells with TG2 inhibitors or substrates; assay type: cell-based, rat
Summary of the method: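 Rat NRK cells kept in DMEM, split 1:4 to 1:10 every 2-4 days, and imaged as adherent cultures. Small-molecule inhibitors go on 30 min ahead of other additions. Recombinant α2M is purified from culture supernatant by zinc-affinity chromatography and then SEC. After 1.5 h, cells are washed 3× in HBSS, fixed in 2% PFA/PBS for 10 min at RT, DAPI-stained, and imaged by confocal microscopy under low light.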

human TG2 [6] = molecular target: T1, human TG2; details: oxidant; without active site occupancy; cited from earlier work
human TG2 [7] = molecular target: T1, human TG2; assay: TG2 steady-state kinetics of substrates, wild-type TG2 ± α2M and vs pH; assay type: biochemical; details: for kcat: 200 mM MOPS pH 7.2, 5 mM CaCl2, 25 °C, 1 μM TG2, triplicate
Summary of the method: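 His6-tagged human TG2 from E. coli BL21(DE3) was purified by Ni-NTA and anion exchange, reduced, and desalted into PBS. It was assayed at 1 μM final, ± recombinant human α2M (Expi293F-expressed), with GDH/α-ketoglutarate/NADH coupling in 200 mM MOPS pH 7.2 with 5 mM CaCl2. Substrate was Ac-PQLPF-NH2 unless otherwise specified. Absorbance at 340 nm was followed for 60 min at 25 °C. Steady-state rates came from linear progress-curve slopes; triplicate.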

[8] = molecular target: T2, TG2 derivative lacking the C-terminal β-barrel domain (Homo sapiens, UniProt P21980); assay: Kinetics of truncated TG2 lacking the C-terminal β-barrel domain; assay type: biochemical; details: for kcat: pH 7.2, 25 °C, triplicate
T2 sequence (P21980 1-586): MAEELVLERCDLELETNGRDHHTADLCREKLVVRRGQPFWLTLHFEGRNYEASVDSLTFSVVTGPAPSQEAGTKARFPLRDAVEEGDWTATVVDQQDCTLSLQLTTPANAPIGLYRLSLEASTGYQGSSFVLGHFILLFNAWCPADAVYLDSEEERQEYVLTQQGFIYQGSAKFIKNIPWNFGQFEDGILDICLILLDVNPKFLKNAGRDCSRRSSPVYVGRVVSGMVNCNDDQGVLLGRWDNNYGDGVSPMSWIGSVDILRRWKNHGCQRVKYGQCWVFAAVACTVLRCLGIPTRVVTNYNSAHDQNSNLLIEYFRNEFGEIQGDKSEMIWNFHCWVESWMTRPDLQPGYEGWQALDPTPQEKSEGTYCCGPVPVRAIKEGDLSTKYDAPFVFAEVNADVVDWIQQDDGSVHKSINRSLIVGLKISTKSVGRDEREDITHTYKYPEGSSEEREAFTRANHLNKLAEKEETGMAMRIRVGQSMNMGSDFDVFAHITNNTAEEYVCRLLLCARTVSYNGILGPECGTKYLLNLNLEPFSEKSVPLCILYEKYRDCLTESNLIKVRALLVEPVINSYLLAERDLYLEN
Summary of the method: (§1)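 Truncated human TG2 constructs with N-terminal His tags (residues 1-586 lacking β2; residues 1-460 lacking β1 and β2) were expressed in Rosetta2 E. coli and purified by Ni, anion exchange and SEC. The assay was GDH-coupled: 200 mM MOPS pH 7.2, 5 mM CaCl2, 10 mM α-ketoglutarate, 18 U/mL GDH, 0.5 mM NADH and Ac-PQLPF-NH2. Reduced enzyme was at 1 μM final, ± Expi293F-expressed human α2M. NADH loss was read at 340 nm for 60 min at 25 °C. Rates came from linear slopes; triplicate.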

[9] = molecular target: T3, TG2 derivative harboring the N-terminal and catalytic domains but lacking both β-barrel domains (Homo sapiens, UniProt P21980); assay: Kinetics of truncated TG2 lacking both β-barrel domains; assay type: biochemical; details: for kcat: pH 7.2, 25 °C, triplicate
T3 sequence (P21980 1-460): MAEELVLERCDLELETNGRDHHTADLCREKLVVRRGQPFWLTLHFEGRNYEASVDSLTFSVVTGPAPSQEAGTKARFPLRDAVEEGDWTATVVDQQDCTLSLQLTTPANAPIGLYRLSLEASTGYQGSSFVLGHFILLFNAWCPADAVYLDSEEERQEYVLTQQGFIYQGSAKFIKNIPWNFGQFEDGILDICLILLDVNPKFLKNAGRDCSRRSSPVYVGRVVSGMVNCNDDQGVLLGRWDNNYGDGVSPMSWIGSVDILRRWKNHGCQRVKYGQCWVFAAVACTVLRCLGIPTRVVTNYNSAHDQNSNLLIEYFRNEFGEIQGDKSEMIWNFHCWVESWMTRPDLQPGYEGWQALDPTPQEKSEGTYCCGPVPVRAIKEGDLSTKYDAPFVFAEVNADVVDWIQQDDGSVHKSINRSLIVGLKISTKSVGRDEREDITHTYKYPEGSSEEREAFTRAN
Summary of the method: as §1

wild-type BMDCs = assay: Uptake by BMDCs from wild-type mice; assay type: cell-based, mouse
Summary of the method: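 Bone marrow flushed from tibia and femur of female C57BL6 or TG2-knockout mice, red cells removed. Cells seeded at 2x10^6 per 10-cm dish in RPMI/10% FBS with 10 ng/mL GM-CSF, fed on days 3 and 6, suspension cells harvested day 8. Probed with HB230 or Cy5-33mer; confocal, DAPI counterstain.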

[10] = system: wild-type bone marrow derived macrophages (BMM); assay: Uptake by bone marrow derived macrophages from wild-type mice; assay type: cell-based, mouse; details: ± α2M; triplicates
Summary of the method: (§2)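 Bone marrow from female C57BL6 or TG2-knockout mice, red cells removed, plated at 8x10^6 cells in RPMI/10% FBS with 20 ng/mL M-CSF. Fed on days 2 and 4, adherent cells harvested with 5 mM EDTA on day 5. Cy5-33mer uptake imaged by confocal; triplicates, mean ± SD.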

TG2-knockout BMM = assay: Uptake by bone marrow derived macrophages from TG2-knockout mice; assay type: cell-based, mouse; details: triplicates
Summary of the method: as §2

NRK cells [11] = assay: Uptake of fluorescent TG2 probes by NRK cells; assay type: cell-based, rat; details: HB230 1 μM
Summary of the method: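 NRK cells were grown in DMEM. Media were replaced, and 1 μM probe was co-incubated for 90 min with α2M at varied levels (some Alexa 555 NHS-labelled), plus TRX as specified. Cells were washed in HBSS, fixed in 2% PFA, DAPI-stained and imaged by confocal microscopy. Puncta were counted with a circularity cutoff of 0.3 and a minimum size threshold, then normalized to cell number by DAPI.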

wild-type MEFs [12] = assay: Internalization of HB230 and α2M by wild-type MEFs; assay type: cell-based, mouse; details: α2M 100 μg/mL, HB230 10 μM, exogenous TRX and betamethasone
LRP-1 knock-out MEFs = assay: Internalization of HB230 and α2M by LRP-1 knock-out MEFs; assay type: cell-based, mouse; details: α2M 100 μg/mL, HB230 10 μM, exogenous TRX and betamethasone
transglutaminase-2 (TG2) = assay: Bio-layer interferometry of α2M-TG2 interaction; assay type: binding; details: preliminary efforts

NCCCCCNC(=O)CCCC[C@@H]1SC[C@@H]2NC(=O)N[C@@H]21 [5-BP, 5-biotinamidopentylamine]
labeling/staining pattern (wild-type MEFs [1]): label bound to extracellular matrix proteins (e.g., fibronectin) in a predictably fibrous pattern | labeling/staining pattern (wild-type MEFs [1]; listed as 5BP): fibrous incorporation pattern | TG2 substrate activity in words (human TG2 [2]): relatively weak nucleophilic substrate

O=C1NC(=NS(=O)(=O)c2cccc3ccccc23)S/C1=C\c1ccc(Br)cc1 [Pitstop-2]
inhibition of large endocytic puncta (33mer + α2M) [3]: strong inhibition of α2M and peptide colocalization as large endocytic puncta | inhibition of large endocytic puncta (33mer + α2M) ([3]; listed as Pitstop): abrogate the appearance of large puncta | effect of Pitstop on cell surface 33mer ([4]; 20 min prior to α2M and 33mer): dose-dependent reduction of cell-surface 33mer labeling

NCCSSCCN [cystamine, reference compound]
effect on α2M internalization (large puncta) (NRK cells [5]; fluorescent α2M 100 μg/mL, CK805 10 μM, cystamine 100 μM): unable to promote rapid internalization of fluorescent α2M; also recorded: do not yield the larger puncta at saturating concentrations | TG2 inactivation mechanism in words (human TG2 [6]): inactivates TG2 by promoting C370-C371 disulfide bond formation

AC-PQLPF-NH2
kcat (human TG2 [7]; absence of α2M): 0.583 ± 0.017 s⁻¹ | kcat (human TG2 [7]; presence of α2M): 0.483 ± 0.017 s⁻¹ | kcat ([8]; absence of α2M): 0.15 ± 0.017 s⁻¹ | kcat ([8]; presence of α2M): 0.13 ± 0.017 s⁻¹ | kcat ([9]; absence of α2M): 0.12 ± 0.0033 s⁻¹ | kcat ([9]; presence of α2M): 0.12 ± 0.005 s⁻¹

H-LQLQPFPQPQLPYPQPQLPYPQPQLPYPQPQPF-Rink resin [SulfoCy5-native-33mer]
uptake by wild-type BMDCs (wild-type BMDCs): take up HB230 and 33mer | uptake by wild-type BMM [10]: robustly internalized the 33mer in the presence, but not absence, of α2M | uptake by TG2-knockout BMM (TG2-knockout BMM): do not internalize 33mer

fibronectin
endocytosis of fibronectin / effect on α2M puncta (NRK cells [5]; 100 μg/mL fluorescent α2M, increasing exogenous fibronectin): dose-dependence increase in the abundance of large but not small puncta; also recorded: endocytosis of extracellular fibronectin via this pathway

α2M: ~800 kDa homotetrameric pan-protease inhibitor
inhibition of TG2 by α2M, mechanism (human TG2 [7]; kcat of AC-PQLPF-NH2): non-competitive inhibition mechanism of TG2 by α2M | inhibition of truncated TG2 by α2M ([8]; TG2 derivatives lacking the C-terminal β-barrel domain): Inhibition was abolished | inhibition of truncated TG2 by α2M ([9]; TG2 derivative lacking both β-barrel domains): Inhibition was abolished | α2M concentration up to which HB230 uptake increases (saturation) (NRK cells [11]; 90 min): ~ 100 μg/mL | effect of α2M on HB230 uptake (NRK cells [11]; α2M supplementation): strong dose-dependent increase in uptake of HB230; also recorded: predominantly appeared to affect the size and number of the larger puncta | internalization by wild-type MEFs (wild-type MEFs [12]): readily internalize | internalization by LRP-1 knock-out MEFs (LRP-1 knock-out MEFs): markedly reduced uptake | effect of α2M on cell surface 33mer ([4]; 100 nM TG2, 150 cells from 2-4 frames of 3-6 replicates): enhanced upon addition of exogenous α2M; also recorded: the number of cells displaying gluten peptides on their surface increases | detection of α2M-TG2 interaction (transglutaminase-2 (TG2)): unsuccessful
